Assay outcomes (PubChem)
Shown are actives, neighbours in structure and some others; about 1.9% of the full set was active somewhere.
ADAM10 inh: human ADAM10 inhibitors, primary screen, biochemical, QFRET, HTS | inhibition, % at 7 µM | actives 0.62% (n = 370,000) | recombinant ADAM10, EDANS/DABCYL FRET peptide cleavage, 3 h | Disintegrin and metalloproteinase domain-containing protein 10 (Homo sapiens), O14672;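 active = inhibition above a per-campaign cutoff equal to the mean of compounds falling between control-based bounds plus 3 SD, cut at about 20% in these data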;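 also: 0% = DMSO wells while the 100% control is not disclosed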
ADAM17 inh: ADAM17 inhibitors, primary screen, biochemical, QFRET | inhibition, % at 6.95 µM | AID 720648, 2013 | actives 0.83% (n = 370,000) | Disintegrin and metalloproteinase domain-containing protein 17 (Homo sapiens), P78536 | recombinant ADAM17, EDANS/DABCYL FRET peptide cleavage;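 active = inhibition above the mean of compounds lying between control limits plus 3 SD, set per campaign, cut at about 8.5% in these data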;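 also: 0% = DMSO-only wells as the low control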
FAS-TE inh: FAS thioesterase domain inhibitors, primary screen, biochemical, fluorescence intensity, uHTS; recombinant FAS-TE, OMFH fluorogenic substrate, fluorescence endpoint; AID 602261, 2012; actives 0.67% (n = 360,000); inhibition, % at 15 µM;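 active = compounds whose normalised, plate-corrected inhibition of enzyme fluorescence in the single-dose primary screen is 50% or more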;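 also: 0% = DMSO with enzyme and 100% = substrate without enzyme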
SENP1 FRET inh: human SENP1 catalytic domain inhibitors, primary screen, biochemical, FRET, uHTS; Sentrin-specific protease 1 (Homo sapiens), Q9P0U3; recombinant SENP1 catalytic domain, CyPet-SUMO1-YPet FRET cleavage; inhibition, % at 10 µM; actives 0.21% (n = 360,000);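 active = inhibition at least 30% at 10 µM, raw YFP signal under a set limit, fluorescence ratio 0.5 to 1.5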;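 also: 0% = enzyme with DMSO and 100% = no enzyme wells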
Target sequence (Q9P0U3 419-644 limits assumed): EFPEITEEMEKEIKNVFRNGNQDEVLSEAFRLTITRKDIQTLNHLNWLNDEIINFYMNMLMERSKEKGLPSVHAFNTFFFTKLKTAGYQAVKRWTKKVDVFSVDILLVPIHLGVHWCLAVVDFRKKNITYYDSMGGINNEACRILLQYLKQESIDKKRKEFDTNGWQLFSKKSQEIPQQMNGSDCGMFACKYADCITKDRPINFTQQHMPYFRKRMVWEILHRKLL
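System: Recombinant human SENP1 catalytic domain, His6-tagged | Incubation: Enzyme reaction for 50 min at room temperature, dark | Medium: Tris pH 8 with BME, BSA, NP40 and catalase | Also added: 25 nM SUMO1 FRET substrate | Compound: 10 µM single point, 0.5% DMSO | Measured by: FRET fluorescence in CFP and YFP emission channels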
FAS-TE conf: FAS thioesterase domain inhibitors, confirmation, biochemical, fluorescence intensity, single concentration; shares compounds with FAS-TE inh; recombinant FAS-TE, OMFH fluorogenic substrate; inhibition, % at 15 µM; actives 45% (n = 2,300);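 active = compounds inhibiting the enzyme by at least 50% at 15 µM in any one of the replicates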;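 also: 0% = enzyme with DMSO only and 100% = wells lacking enzyme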
Starred values were filed as active, the others as inactive; i = inactive; . = no result given.

SMILES	ADAM10 inh	ADAM17 inh	FAS-TE inh	SENP1 FRET inh	FAS-TE conf
COc1cc2ncc(S(=O)(=O)c3ccccc3)c(N3CCC4(CC3)OCCO4)c2cc1OC	-4	-2	82*	-1	82*
COC(=O)C1CN(Cc2ccc(F)cc2)CCS(=O)(=O)N1Cc1cn(Cc2ccc(Cl)cc2)nn1 (configuration not stated)	12	2	.	.	.
C(=N\N(Cc1ccccc1)c1ccccc1)/c1cccnc1	12	8	26	0	.
COc1ccc(-c2cc(-c3nnc(SCC(=O)NC4CCCCC4)n3N)[nH]n2)cc1	-1	-1	.	.	.
O=C(Sc1nnc(-c2ccccc2)o1)N1c2ccccc2Sc2ccccc21	3	-2	60*	-4	28*
CCOC1=C2CN(S(=O)(=O)c3ccc(C)cc3)[C@H](c3ccccc3)C[C@H]2[C@H]2C(=O)N(c3ccccc3)C(=O)[C@H]2C1	1	-1	59*	0	29
O=C(Nc1ccc2c(c1)OCCO2)C(c1ccnc2ccccc12)N1CCN(c2ccc(F)cc2)CC1 (configuration not stated)	12	5	24	-1	.
O=C(OCC(=O)N1CCc2ccccc2C1)c1ccc(Cl)c([N+](=O)[O-])c1	-8	-1	72*	3	71*
O=S(=O)(/N=C(\Sc1ccccc1)c1ccccc1)c1ccc(Cl)cc1	1	-2	66*	1	41
CCOc1ccccc1N(CC)C(=O)c1ccc2c(=O)n3c(nc2c1)CCCCC3	-2	2	57*	0	77*
COc1ccc(C(C)=NNc2ccc([N+](=O)[O-])cc2S(=O)(=O)Nc2ccccc2C(=O)O)c(OC)c1	-8	1	71*	-29	68*
O=C(Cn1c(-c2cncs2)nc2ccccc21)NC1CCCCC1	-7	2	.	.	.
CCC[C@H]1[C@@H](NC(=O)c2ccc(Cl)cc2)CC[C@@]23CCCN2C(=O)CCC[C@@H]13	-5	-5	.	.	.
O=C(Cn1nc2ccccc2n1)N/N=C/c1cc(Cl)cc([N+](=O)[O-])c1O	4	0	61*	0	52*
O=C(NCCc1ccc(Cl)cc1)c1ccc2c(=O)[nH]c3c(C(=O)NCC4CCCO4)sc(=S)n3c2c1 (configuration not stated)	-8	-2	.	.	.
CCOC(=O)c1ccc(N2C(=O)c3n[nH]c(C)c3C2c2ccco2)cc1 (configuration not stated)	2	1	-1	1	.
O=C(N=C1N(CC2CC2)CC2(C=C3CCCCC3n3c(=O)n(-c4ccccc4)c(=O)n32)N1C(=O)OCc1ccccc1)c1ccccc1 (configuration not stated)	7	4	.	.	.
CCC(=O)OCCNc1cc(Sc2nc3ccccc3[nH]2)c2nonc2c1[N+](=O)[O-]	5	2	80*	-22	83*
CO/N=C/c1ccc(N2CCN(C(=O)c3ccc(F)cc3)CC2)c([N+](=O)[O-])c1	2	3	10	-1	.
O=[N+]([O-])c1ccc(CN2CC(N3CCC(Cc4ccccc4)CC3)CS2(=O)=O)cc1 (configuration not stated)	8	1	51*	3	57*
O=C1OC(c2ccc(O)cc2)(c2ccc(O)cc2)c2ccccc21	-8	-1	5	-3	.
NC(CSCc1ccccc1Cl)C(=O)O (configuration not stated)	-15	-4	13	2	.
CS(=O)(=O)c1ccc(Sc2nc3ccccc3s2)c([N+](=O)[O-])c1	.	.	19	1	.
CCCC#Cc1ccc(CC[C@H]2O[C@H]3CC[C@H](CO)O[C@H]3C[C@H]2NC(=O)CN2CCOCC2)cc1	3	1	.	.	.
CC[C@@]1(c2ccccc2)C(=O)N(C(=O)OC)N1C(=O)OC	2	-2	33	0	.
SMILES	ADAM10 inh	ADAM17 inh	FAS-TE inh	SENP1 FRET inh	FAS-TE conf
Cc1ccc(N2C(=O)C3CC(c4ccccc4)=C4C5C=CC(C6C(=O)N(c7ccc(C)cc7)C(=O)C56)C4C3C2=O)cc1 (configuration not stated)	-7	-8	85*	0	9
CN(CC(=O)Nc1ccc(Cl)c(Cl)c1)C(=O)C12CC3CC(CC(C3)C1)C2	4	0	54*	0	19
O=C(NC1CCC1)c1ccc(C#CC2CC2)c[n+]1[O-]	-11	-5	.	.	.
COc1ccc2cc(CN(Cc3cccs3)Cc3nnnn3Cc3ccccc3)c(=O)[nH]c2c1	-14	0	17	-7	.
COC(=O)c1ccccc1NC(=S)N(Cc1ccc2c(c1)OCO2)Cc1cc2ccc(C)cc2[nH]c1=O	-14	0	79*	-1	29
CCOC(=O)[C@@H]1[C@H]2COc3ccc(Br)cc3[C@@H]2N2C(=O)N(c3ccc(Cl)cc3)C(=O)[C@]12C	-1	-4	45	0	.
CCCCc1ccc(/C(C)=N/Nc2cc(N3CCOCC3)nc(C)n2)cc1	15	2	73*	5	20
FC(F)(F)c1ccc(Cn2ccc3ccc(-c4ccc5ccn(Cc6ccc(C(F)(F)F)cc6)c5c4)cc32)cc1	-19	-13	.	.	.
CCN(CC)c1cc2nonc2c2nonc12	8	-2	51*	4	45*
Cc1ccc(-n2c(SCC(=O)Nc3ccccc3-c3ccccc3)nnc2-c2cccnc2)cc1	10	5	.	.	.
Cc1ccc(NC(=O)/C(=C\c2ccccc2)NC(=O)/C=C/c2ccccc2)cc1	-8	-5	73*	1	2
O=C(NC1CCCCN(Cc2ccc(Cl)cc2)C1=O)c1ccccn1 (configuration not stated)	-1	-1	.	.	.
O=C(CCNC(=O)c1ccc([N+](=O)[O-])cc1)NCc1ccccc1	-4	-7	60*	-1	72*
CC1=CC(=C(C#N)C#N)c2ccccc2N1C	-10	-3	61*	-25	25
Cc1ccc(C(C(=O)NC2CCCCC2)N(C(=O)CCCC(=O)Nc2ccccn2)c2ccc3c(c2)OCCO3)cc1 (configuration not stated)	-4	-1	52*	3	45
O=S1(=O)c2ccc(Br)cc2OC[C@@H](Cc2ccccc2)N1Cc1cn(CCC2OCCCO2)nn1	-1	-1	.	.	.
